# The source made the active and inactive calls. No cut-off for these calls is given here.
# Assays:
# [1] = tested on: MCF7; test: Cell cycle arrest in human MCF7 cells assessed as accumulation at G2-M phase at 2 uM after 24 hrs by propidium iodide/RNAse staining-based FACS analysis (reference value: 8.20 %); type: functional
# [2] = tested on: MCF7; test: Cell cycle arrest in human MCF7 cells assessed as accumulation at G0-G1 phase after 24 hrs by propidium iodide/RNAse staining-based FACS analysis; type: functional
# [3] = tested on: MCF7; test: Cell cycle arrest in human MCF7 cells assessed as accumulation at […] phase at 2 uM after 48 hrs by propidium iodide/RNAse staining-based FACS analysis (reference value: 8.02 %); type: functional
# [4] = tested on: MCF7; test: Induction of apoptosis in human MCF7 cells assessed as late apoptotic cells at 1 uM after 48 hrs by annexin V staining-based flow cytometry (reference value: 3.24 %); type: functional
# [5] = tested on: MCF7; test: Induction of apoptosis in human MCF7 cells assessed as late apoptotic cells at 3 uM after 48 hrs by annexin V staining-based flow cytometry (reference value: 3.24 %); type: functional
# [6] = tested on: MCF7; test: Induction of apoptosis in human MCF7 cells assessed as reduction in cyclin B1 protein expression at 2 uM after 16 hrs by Western blotting analysis; type: functional; design: scale not given: the % may be the effect or the level left
# Method in brief: (§1)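 MCF-7 seeded at 5 × 10⁴/cm² and exposed at 24 h to 2 µM compound for 0, 4, 8, 16 and 24 h. Lysates separated on 12% SDS gels, transferred to nitrocellulose, blocked in 5% milk. Primary antibodies applied overnight at 4 °C, then secondary 1 h at room temperature. Detection by ECL chemiluminescence with β-actin as loading reference.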
# [7] = tested on: MCF7; test: Induction of apoptosis in human MCF7 cells assessed as reduction in cyclin D1 protein expression at 2 uM after 4 hrs by Western blotting analysis relative to control; type: functional; design: scale not given: the % may be the effect or the level left; method in brief: as §1
# [8] = tested on: MCF7; test: Induction of apoptosis in human MCF7 cells assessed as reduction in total pRb protein expression at 2 uM after 16 hrs by Western blotting analysis relative to control; type: functional; design: scale not given: the % may be the effect or the level left
# Method in brief: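 MCF-7 seeded at 5 × 10⁴ cells/cm², exposed after 24 h to 2 µM for 0, 4, 8, 16 and 24 h. Lysed in SDS sample buffer, run on 12% acrylamide gels, transferred to nitrocellulose and blocked with 5% milk. Primary antibodies overnight at 4 °C (total or phospho-pRb, β-actin), secondary 1 h at room temperature, ECL chemiluminescence detection.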
# [9] = tested on: MCF7; test: Induction of apoptosis in human MCF7 cells assessed as increase in total p53 expression level at 2 uM after 4 to 24 hrs by Western blotting analysis relative to control; type: functional, cell-based; method in brief: as §1
# [10] = tested on: MCF7; test: Induction of apoptosis in human MCF7 cells assessed as increase in E-cadherin expression at 1 to 2 uM after 48 hrs by FACS analysis; type: functional, cell-based
# Method in brief: (§2)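 MCF-7 seeded at 5 × 10⁴/cm² and treated at 24 h with 1 or 2 µM compound for 48 h. Labelled with fluorochrome-conjugated anti-E-cadherin or anti-β-catenin antibody for 30 min at 4 °C in the dark, washed in PBS. Mean fluorescence intensity measured by FACScan flow cytometry.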
# [11] = tested on: MCF7; test: Induction of apoptosis in human MCF7 cells assessed as increase in beta-cadenin expression at 1 to 2 uM after 48 hrs by FACS analysis; type: functional, cell-based; method in brief: as §2
# [12] = tested on: Mus musculus; test: Toxicity in C57BL/6 mouse allografted with mouse E0771 cells assessed as survival at 5 to 15 mg/kg, po; type: organism-based; design: dose 5-15 mg/kg, route oral; conditions: in vivo
# Method in brief: (§3)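 C57BL/6 mice (10 per group) injected subcutaneously in the right side with 1 × 10⁶ E0771 cells. At day 9, with tumours at 75 mm³, mice were randomised to oral vehicle (1% methylcellulose) or 5, 10 or 15 mg/kg on six occasions. Animals were monitored to day 42 for survival and for signs of toxicity such as hair loss or diarrhoea.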
# [13] = tested on: Mus musculus; test: Toxicity in C57BL/6 mouse allografted with mouse E0771 cells assessed as hair loss at 5 to 15 mg/kg, po; type: organism-based; design: dose 5-15 mg/kg, route oral; conditions: in vivo; method in brief: as §3
# [14] = tested on: MCF7; test: Cytotoxicity against human MCF7 cells assessed as reduction in cell viability after 3 days by SRB assay; type: functional, cell-based
# Method in brief: (§4)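 MCF-7 seeded at high density (5 × 10⁴/cm²) and treated at 24 h with compound for 3 days, with or without 20 mM NAC. Viable cells quantified by sulforhodamine B staining, OD 492 nm. Viability reduction expressed versus untreated controls.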
# [15] = Cytotoxicity against mouse E0771 cells after 3 days by SRB assay; type: functional, cell-based; conditions: E0771, 72 h
# Method in brief: (§5)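 Cells seeded at 5 × 10³ cells/cm² in quadruplicate and, after 24 h, treated with increasing concentrations for 3 days. Compounds diluted from DMSO stock, final DMSO <0.1% v/v. Cells were fixed with cold 10% TCA, stained with 0.4% sulforhodamine B in 1% acetic acid, and dye solubilised in 10 mM Tris-base pH 10.5. OD read at 492 nm. IC50 obtained by linear interpolation on a semi-log dose-response curve.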
# [16] = tested on: MCF7; test: Cytotoxicity against human MCF7 cells after 3 days by SRB assay; type: functional, cell-based; conditions: MCF7, 72 h
# Method in brief: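 Cells seeded in quadruplicate at 5 × 10³ cells/cm². Compound added at 24 h over increasing concentrations for 3 days. Cells fixed with cold 10% TCA, stained with 0.4% sulforhodamine B in 1% acetic acid, dye solubilized in 10 mM Tris pH 10.5, OD read at 492 nm. IC50 taken by linear interpolation of the semi-log dose-response curve. DMSO below 0.1% final.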
# [17] = tested on: MDA-MB-231; test: Cytotoxicity against human MDA-MB-231 cells after 3 days by SRB assay; type: functional, cell-based; conditions: MDA-MB-231, 72 h; method in brief: as §5
# [18] = tested on: T47D; test: Cytotoxicity against human T47D cells after 3 days by SRB assay; type: functional, cell-based; conditions: 72 h; method in brief: as §5
# [19] = Cytotoxicity against human CCD-18Co cells after 3 days by SRB assay; type: cell-based; conditions: 72 h; method in brief: as §5
# [20] = Therapeutic index, ratio of IC50 for human MCF10A cells to IC50 for human T47D cells; type: cell-based, MCF-10A; conditions: MCF10A cells versus T47D cells, read-out: Ratio IC50
# [21] = Therapeutic index, ratio of IC50 for human CCD-18Co cells to IC50 for human T84 cells; type: cell-based, T84; CCD-18Co; conditions: CCD-18Co cells versus T84 cells, read-out: Ratio IC50
# [22] = Therapeutic index, ratio of IC50 for human CCD-18Co cells to IC50 for human RKO cells; type: cell-based; conditions: CCD-18Co cells versus RKO cells, read-out: Ratio IC50
# [23] = tested on: MCF7; test: Cytotoxicity against human MCF7 cells assessed as reduction in cell viability at 2 uM after 3 days by SRB assay relative to control; type: functional; method in brief: as §4
# [24] = tested on: MCF7; test: Cytotoxicity against human MCF7 cells assessed as reduction in cell viability at 3 uM after 3 days by SRB assay relative to control; type: functional; method in brief: as §4
# [25] = tested on: MCF7; test: Cytotoxicity against human MCF7 cells at 1 to 3 uM after 3 days by SRB assay in presence of NAC; type: functional, cell-based; method in brief: as §4
# [26] = tested on: MCF7; test: Cell cycle arrest in human MCF7 cells assessed as accumulation at G0-G1 phase at 1 uM after 24 hrs by propidium iodide/RNAse staining-based FACS analysis (reference value: 42.34 %); type: functional
# [27] = tested on: MCF7; test: Cell cycle arrest in human MCF7 cells assessed as accumulation at G0-G1 phase at 3 uM after 24 hrs by propidium iodide/RNAse staining-based FACS analysis (reference value: 42.34 %); type: functional
structure (smiles),measurement,setting,value
C=C1CC[C@@H]2[C@](C)(CCC[C@]2(C)C(=O)OC)[C@H]1Cc1c(C)ccc2c1C(=O)C=CC2=O,Activity,[1],19.25%
same,Activity,[2],Dose-dependent effect
same,Activity,[3],31.09%
same,Activity,[4],9.63%
same,Activity,[5],9.5%
same,Activity,[6],6%
same,Activity,[7],80%
same,Activity,[8],90%
same,Activity,[9],Active
same,Activity,[10],Active
same,Activity,[11],Active
same,Activity,[12],Non-toxic
same,Activity,[13],Non-toxic
same,Activity,[14],Dose-dependent effect
same,IC50,[15],0.39 µM
same,IC50,[16],0.35 µM
same,IC50,[17],0.46 µM
same,IC50,[18],0.63 µM
same,IC50,[19],0.33 µM
same,selectivity ratio,[20],5
same,selectivity ratio,[21],0.59
same,selectivity ratio,[22],0.56
same,viability,[23],46.09%
same,viability,[24],23.26%
same,Activity,[25],inactive
same,Activity,[26],51.4%
same,Activity,[27],75.7%

# From ChEMBL document CHEMBL3259621, “Novel merosesquiterpene exerts a potent antitumor activity against breast cancer cells in vitro and in vivo” (Eur J Med Chem, 2014)
